Reference: ChEMBL document CHEMBL3102739, “Synthesis and antiproliferative activity of conformationally restricted 1,2,3-triazole analogues of combretastatins in the sea urchin embryo model and against human cancer cell lines” (Bioorg Med Chem, 2014)
pEC50: −log10 of the molar value. Active and inactive are the calls of the source. No cut-off for these calls is given here.

What was measured:
[1] = Cytotoxicity against human Jurkat/A4 cells assessed as cell death at 1 uM after 48 hrs by trypan blue exclusion assay relative to control; assay type: functional
Procedure, shortened: (§1)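 Compound added to exponentially growing Jurkat or Jurkat/A4 cells in RPMI-1640 with 10% FCS at 37 °C. Viable cells counted directly by trypan blue exclusion after 48 h. EC50 taken by linear interpolation of survival data. Mean±SD from three independent experiments.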

[2] = system: Jurkat; experiment: Cytotoxicity against human Jurkat cells assessed as cell viability after 48 hrs by trypan blue exclusion assay; assay type: functional, cell-based; procedure, shortened: as §1
[3] = Induction of apoptosis in human Jurkat/A4 cells assessed as active caspase 3 expression at 150 nM after 48 hrs by FITC-conjugated flow cytometric analysis (reference value: 1.1%); assay type: functional
Procedure, shortened: (§2)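 Jurkat or Jurkat/A4 cells treated, then permeabilized per the manufacturer's protocol and stained with FITC-conjugated monoclonal antibody to active caspase-3. Percentage of positive cells (M1 gate) measured by flow cytometry. Untreated cells served as controls.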

[4] = Induction of apoptosis in human Jurkat/A4 cells assessed as active caspase 3 expression at 150 nM after 24 hrs by FITC-conjugated flow cytometric analysis (reference value: 1.1%); assay type: functional; procedure, shortened: as §2
[5] = system: Jurkat; experiment: Induction of apoptosis in human Jurkat cells assessed as active caspase 3 expression at 15 nM after 48 hrs by FITC-conjugated flow cytometric analysis (reference value: 3.3%); assay type: functional; procedure, shortened: as §2
[6] = system: Jurkat; experiment: Induction of apoptosis in human Jurkat cells assessed as active caspase 3 expression at 15 nM after 24 hrs by FITC-conjugated flow cytometric analysis (reference value: 3.3%); assay type: functional; procedure, shortened: as §2
[7] = system: Jurkat; experiment: Induction of apoptosis in human Jurkat cells assessed as active caspase 3 expression at 15 nM by FITC-conjugated flow cytometric analysis; assay type: functional, cell-based; conditions: TDE = time-dependent effect; procedure, shortened: as §2
[8] = system: Jurkat/A4; experiment: Induction of apoptosis in human Jurkat/A4 cells assessed as Bcl-2 expression at 150 nM after 24 to 48 hrs Western blotting analysis; assay type: functional, cell-based
Procedure, shortened: (§3)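 Treatment 24 or 48 h (Jurkat 15 nM, Jurkat/A4 150 nM for CA4P). Cells washed in ice-cold PBS and lysed 30 min at 4 °C in 20 mM Tris-HCl pH 7.4, 1% Triton X-100, 150 mM NaCl with protease inhibitors. Equal protein run on 12% SDS-PAGE and blotted to PVDF. Probed with monoclonal antibodies to caspase-9, caspase-2, Bcl-2 or XIAP for 2 h at room temperature, then HRP anti-mouse and ECL. β-actin used as loading control.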

[9] = system: Jurkat; experiment: Induction of apoptosis in human Jurkat cells assessed as Bcl-2 expression at 15 nM after 24 to 48 hrs Western blotting analysis; assay type: functional, cell-based; procedure, shortened: as §3
[10] = system: Jurkat/A4; experiment: Induction of apoptosis in human Jurkat/A4 cells assessed as reduction of XIAP expression at 150 nM after 24 hrs Western blotting analysis; assay type: functional, cell-based; procedure, shortened: as §3
[11] = system: Jurkat; experiment: Induction of apoptosis in human Jurkat cells assessed as reduction of XIAP expression at 15 nM after 24 hrs Western blotting analysis; assay type: functional, cell-based; procedure, shortened: as §3
[12] = system: Jurkat/A4; experiment: Induction of apoptosis in human Jurkat/A4 cells assessed as caspase 2 activation at 150 nM after 24 to 48 hrs by Western blotting analysis; assay type: functional, cell-based; procedure, shortened: as §3
[13] = system: Jurkat/A4; experiment: Induction of apoptosis in human Jurkat/A4 cells assessed as caspase 9 activation at 150 nM after 24 to 48 hrs by Western blotting analysis; assay type: functional, cell-based; procedure, shortened: as §3
[14] = system: Jurkat; experiment: Induction of apoptosis in human Jurkat cells assessed as caspase 2 activation at 15 nM after 24 to 48 hrs by Western blotting analysis; assay type: functional, cell-based; procedure, shortened: as §3
[15] = system: Jurkat; experiment: Induction of apoptosis in human Jurkat cells assessed as caspase 9 activation at 15 nM after 48 hrs by Western blotting analysis; assay type: functional, cell-based; procedure, shortened: as §3
[16] = Cell cycle arrest in human Jurkat/A4 cells assessed as accumulation at sub-G1 phase at 150 nM after 48 hrs by propidium iodide staining-based flow cytometric analysis (reference value: 17.1%); assay type: functional
[17] = system: Jurkat/A4; experiment: Induction of apoptosis in human Jurkat/A4 cells assessed as micronuclei formation after 48 hrs by May-Grunwald-Giemsa staining-based microscopic analysis; assay type: functional, cell-based
Procedure, shortened: (§4)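 Jurkat or Jurkat/A4 cells treated 48 h, with untreated cells as control. Cells cytospun, stained by May–Grünwald–Giemsa and examined by light microscopy with a 100× objective for micronuclei, membrane-enclosed fragments with unequally segregated chromosomes, and condensed nuclei.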

[18] = system: Jurkat/A4; experiment: Induction of apoptosis in human Jurkat/A4 cells assessed as small cell fragments with unequally segregated chromosomes enclosed by cell membrane after 48 hrs by May-Grunwald-Giemsa staining-based microscopic analysis; assay type: functional; procedure, shortened: as §4
[19] = system: Jurkat; experiment: Induction of apoptosis in human Jurkat cells assessed as small cell fragments with unequally segregated chromosomes enclosed by cell membrane after 48 hrs by May-Grunwald-Giemsa staining-based microscopic analysis; assay type: functional; procedure, shortened: as §4
[20] = system: Jurkat; experiment: Induction of apoptosis in human Jurkat cells assessed as micronuclei formation after 48 hrs by May-Grunwald-Giemsa staining-based microscopic analysis; assay type: functional, cell-based; procedure, shortened: as §4
[21] = system: Jurkat; experiment: Cell cycle arrest in human Jurkat cells assessed as accumulation at sub-G1 phase at 15 nM after 48 hrs by propidium iodide staining-based flow cytometric analysis (reference value: 12.2%); assay type: functional
[22] = Cell cycle arrest in human Jurkat/A4 cells assessed as decrease in accumulation at G0/G1 phase at 150 nM after 24 hrs by propidium iodide staining-based flow cytometric analysis; assay type: functional
[23] = Cell cycle arrest in human Jurkat/A4 cells assessed as increase in accumulation at G2/M phase at 150 nM after 24 hrs by propidium iodide staining-based flow cytometric analysis; assay type: functional
[24] = system: Jurkat; experiment: Cell cycle arrest in human Jurkat cells assessed as decrease in accumulation at G0/G1 phase at 15 nM after 24 hrs by propidium iodide staining-based flow cytometric analysis; assay type: functional
[25] = system: Jurkat; experiment: Cell cycle arrest in human Jurkat cells assessed as increase in accumulation at G2/M phase at 15 nM after 24 hrs by propidium iodide staining-based flow cytometric analysis; assay type: functional

Compound `COc1ccc(/C=C\c2cc(OC)c(OC)c(OC)c2)cc1OP(=O)([O-])[O-].[Na+].[Na+]` [FOSBRETABULIN DISODIUM] has an Activity [1] of under 20%, a pEC50 [2] of 7.82 and an Activity [3] of 1.6%. It also gave an Activity [4] of 2.2%, an Activity [5] of 31.6% and an Activity [6] of 15%. For the same compound, the Activity [7] was “tde”, the Activity [8] was “inactive” and the Activity [9] was “inactive”. The Activity [10] was “inactive”, the Activity [11] was “Active” and the Activity [12] was “inactive”. The Activity [13] was “inactive”, the Activity [14] was “Active” and the Activity [15] was “Active”. For the same compound, the Activity [16] was 24.3%, the Activity [17] was “Active” and the Activity [18] was “Active”. For the same compound, the Activity [19] was “Active”, the Activity [20] was “Active” and the Activity [21] was 39.5%. For the same compound, the Activity [22] was “Active”, the Activity [23] was “Active” and the Activity [24] was “Active”. For the same compound, the Activity [25] was “Active”.
